Six compounds from ChEMBL document CHEMBL1156789, “Design and synthesis of 5,5'-disubstituted aminohydantoins as potent and selective human beta-secretase (BACE1) inhibitors” (J Med Chem, 2010) can be followed below.

For data set [1], the target named is T1, Cathepsin D (Homo sapiens, UniProt P07339). In words: Inhibition of human cathepsin D by FRET based peptide cleavage assay.
For data set [2], the target named is T2, Beta-secretase 2 (Homo sapiens) (UniProt Q9Y5Z0).
T2 sequence (whole entry): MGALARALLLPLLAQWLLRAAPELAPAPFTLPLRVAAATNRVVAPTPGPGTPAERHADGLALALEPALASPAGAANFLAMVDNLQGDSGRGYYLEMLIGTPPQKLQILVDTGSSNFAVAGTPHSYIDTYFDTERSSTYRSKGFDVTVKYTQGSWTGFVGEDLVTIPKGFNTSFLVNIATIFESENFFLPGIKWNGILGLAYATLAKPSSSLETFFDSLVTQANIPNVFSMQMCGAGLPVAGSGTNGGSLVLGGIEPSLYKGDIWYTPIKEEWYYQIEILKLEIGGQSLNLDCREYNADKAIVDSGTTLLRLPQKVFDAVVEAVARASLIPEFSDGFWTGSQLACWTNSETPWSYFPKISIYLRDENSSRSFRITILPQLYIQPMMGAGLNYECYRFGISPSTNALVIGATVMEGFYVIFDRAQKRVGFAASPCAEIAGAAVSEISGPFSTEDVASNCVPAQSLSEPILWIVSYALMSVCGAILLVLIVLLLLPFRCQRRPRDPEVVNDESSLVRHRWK
As to conditions: 25 uM.

For data set [3], the target named is T1, Cathepsin D. The experiment in a line: Inhibition of human cathepsin D at 100 uM by FRET based peptide cleavage assay.
Data set [4] is described as follows: Inhibition of pepsin by FRET based peptide cleavage assay.
Data set [5] addresses T3, Renin (Homo sapiens, UniProt P00797).
T3 sequence (P00797 whole entry): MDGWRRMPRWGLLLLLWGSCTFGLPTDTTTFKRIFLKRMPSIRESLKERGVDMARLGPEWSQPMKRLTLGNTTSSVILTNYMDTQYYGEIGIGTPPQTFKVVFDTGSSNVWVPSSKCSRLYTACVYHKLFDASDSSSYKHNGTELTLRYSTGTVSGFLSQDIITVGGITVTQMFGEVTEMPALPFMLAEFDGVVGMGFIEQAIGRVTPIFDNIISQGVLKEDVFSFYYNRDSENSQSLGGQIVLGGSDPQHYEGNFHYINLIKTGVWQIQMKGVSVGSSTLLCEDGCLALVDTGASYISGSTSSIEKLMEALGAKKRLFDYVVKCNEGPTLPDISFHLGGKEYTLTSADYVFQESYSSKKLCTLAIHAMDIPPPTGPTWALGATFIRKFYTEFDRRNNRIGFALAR
The experiment in a line: Inhibition of human recombinant renin by FRET based peptide cleavage assay.

A short description of data set [6]: Dissociation constant, pKa of the compound. The class given is physicochemical.
Data set [7] addresses T4, Beta-secretase 1 (Homo sapiens, UniProt P56817). The experiment in a line: Inhibition of BACE1 expressed in CHOK1 cells coexpressing human recombinant wild type APP assessed as blockade of amyloid beta production by ELISA. The class given is cell-based, CHO-K1. In general terms: In an ELISA, binding on a coated surface is turned into a signal by an enzyme label.
Data set [8] concerns the target T4, Beta-secretase 1. In words: Inhibition of human BACE1 by FRET based peptide cleavage assay.
Data set [9] is filed under the species Homo sapiens. In words: Selectivity for human BACE1 over human BACE2.
Data set [10] concerns the target T5, Beta-secretase 2 (Homo sapiens, UniProt Q9Y5Z0).
T5 sequence (Q9Y5Z0 whole entry): T2 sequence (whole entry)
The experiment in a line: Inhibition of human BACE2 by FRET based peptide cleavage assay.

Data set [11] relates to Mus musculus. The experiment in a line: Reduction in amyloid beta 40 level in Tg2576 mouse plasma at 100 mg/kg, po after 8 hrs. The class given is functional. The arrangement: scale not given: the % may be the effect or the level left. A digest of the protocol: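 Tg2576 mice received a single acute oral dose. Plasma Aβ40 was measured 8 h after dosing.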

The term IC50 denotes the point on the concentration scale where inhibition reaches its midpoint. Broadly, the inhibition is the share of the control response that was lost under treatment. Usually pKa stands for the negative logarithm of the acid dissociation constant. Broadly, the EC50 is the concentration that produces a half-maximal response.

T4 sequence (P56817 whole entry): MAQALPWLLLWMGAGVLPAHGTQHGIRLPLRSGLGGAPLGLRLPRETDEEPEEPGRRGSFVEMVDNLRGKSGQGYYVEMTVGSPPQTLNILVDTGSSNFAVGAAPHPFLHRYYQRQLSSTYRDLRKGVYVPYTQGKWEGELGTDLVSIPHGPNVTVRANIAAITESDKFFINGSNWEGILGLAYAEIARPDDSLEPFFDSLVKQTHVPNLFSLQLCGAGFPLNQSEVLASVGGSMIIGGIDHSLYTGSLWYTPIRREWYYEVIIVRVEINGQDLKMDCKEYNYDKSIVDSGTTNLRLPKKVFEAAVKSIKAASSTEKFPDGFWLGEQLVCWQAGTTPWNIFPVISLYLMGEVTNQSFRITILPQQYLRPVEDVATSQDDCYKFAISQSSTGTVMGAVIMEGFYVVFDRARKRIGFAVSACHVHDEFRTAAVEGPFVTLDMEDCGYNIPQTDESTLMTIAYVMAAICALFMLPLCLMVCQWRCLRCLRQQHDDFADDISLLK
T1 sequence (P07339 65-162 limits assumed): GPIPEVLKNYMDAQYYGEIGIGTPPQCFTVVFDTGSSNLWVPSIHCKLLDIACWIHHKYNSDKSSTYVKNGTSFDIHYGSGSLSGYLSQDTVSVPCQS
T1 sequence (P07339 169-412 limits assumed): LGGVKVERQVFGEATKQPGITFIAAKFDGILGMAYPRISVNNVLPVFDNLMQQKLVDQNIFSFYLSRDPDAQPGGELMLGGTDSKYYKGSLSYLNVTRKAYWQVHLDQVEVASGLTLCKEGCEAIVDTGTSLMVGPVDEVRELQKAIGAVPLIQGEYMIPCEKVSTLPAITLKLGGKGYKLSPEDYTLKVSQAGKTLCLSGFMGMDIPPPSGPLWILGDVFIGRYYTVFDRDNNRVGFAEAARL

For the compound `COc1ccc([C@@]2(C34CC5CC(CC(C5)C3)C4)N=C(N)N(C)C2=O)cc1`, the half-maximal inhibitory concentration (IC50) in data set [1] was determined as 20.8 µM. Also, the inhibition in [2] is 50%.

For `CN1C(=O)C(c2ccccc2)(c2ccccc2)N=C1N`, the inhibition in [3] came to 36%. Moreover, the half-inhibitory concentration (IC50) in data set [4] is 11.1 µM; in data set [5] it was 9.6 µM. The compound further gave a pKa in [6] of 5.7.

For the compound `COc1ccc(C2(C34CC5CC(CC(C5)C3)C4)N=C(N)N(C)C2=O)cc1OC` (stereo not given), the figures for the IC50 in [1], in data set [8] and in data set [10] were 36.6 µM, 0.27 µM and 9.59 µM, respectively. Also, the EC50 in data set [7] was determined as 0.19 µM. The Ratio IC50 in data set [9] was found to be 20.

As to `COc1ccc([C@@]2(c3ccc(F)c(-c4cccnc4F)c3)N=C(N)N(C)C2=O)cc1C`, the IC50 in data set [1] came to 0.82 µM; in data set [10], 0.81 µM. The Activity in data set [11] is on record as 69%.

On to `CCc1cc(C2(C34CC5CC(CC(C5)C3)C4)N=C(N)N(C)C2=O)ccc1OC` (stereo not given), for which the values for the half-maximal inhibitory concentration (IC50) in [1], in data set [8] and in data set [10] were 14.1 µM, 0.28 µM and 4.33 µM, respectively. In [7], the EC50 amounted to 0.76 µM. Also, the Ratio IC50 in data set [9] stood at 20.

In turn, `NC1=NC(c2ccccc2)(c2ccccc2)C2=NCCCN12` had a pKa in [6] of 7.6.
